# pIC50: −log10 of the molar value. Activity calls are given as the source filed them. The rule behind the calls is not given here.
# System: HeLa
# Test: Decrease in mitotic index in human HeLa cells after 10 to 12 hrs post thymidine block by pHH3Ser10/Hoechst33342 staining-based immunofluorescence analysis
# Assay type: functional, cell-based
# Procedure, shortened: (§1)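 HeLa cells synchronized by thymidine block, released and treated with compound, fixed at set times (4% paraformaldehyde, 30 min), permeabilized with 0.1% Triton X-100, blocked in 1% BSA. Stained with anti-pHH3Ser10 (1:500, 1.5 h, RT) and Alexa-594 secondary, Hoechst 33342 counterstain. Mitotic index is the percentage of pHH3Ser10-positive cells among about 2000-3000 cells per condition.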
row,SMILES,Activity
1,CN(C)Cc1ccccc1NC(=O)Nc1ccc(CCNc2ncnc3oc(-c4ccccc4)c(Cl)c23)cc1,Active
2,O=C(Nc1ccc(CCNc2ncnc3oc(-c4ccccc4)c(Cl)c23)cc1)Nc1ccccc1CN1CCC(O)CC1,Active

# Biological target: T1, Aurora kinase B (Homo sapiens, UniProt Q96GD4)
# T1 sequence (Q96GD4 whole entry, the tested form may be a part): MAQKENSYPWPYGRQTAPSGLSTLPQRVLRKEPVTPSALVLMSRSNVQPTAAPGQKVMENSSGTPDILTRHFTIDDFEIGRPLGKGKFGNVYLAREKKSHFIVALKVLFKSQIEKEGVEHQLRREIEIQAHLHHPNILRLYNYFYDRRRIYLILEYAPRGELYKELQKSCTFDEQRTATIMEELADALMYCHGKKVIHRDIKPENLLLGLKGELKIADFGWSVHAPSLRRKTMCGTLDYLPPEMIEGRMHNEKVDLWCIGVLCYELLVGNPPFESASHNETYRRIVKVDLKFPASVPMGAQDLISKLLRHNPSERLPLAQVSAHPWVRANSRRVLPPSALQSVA
# Test: Inhibition of human recombinant full length Aurora-B (1 to 344 residues) expressed in Sf9 cells after 90 mins by kinase-glo luminescence assay
row,SMILES,pIC50
1,Cc1ccc(NC(=O)Nc2ccc(CCNc3ncnc4oc(-c5ccccc5)c(Cl)c34)cc2)cc1,7.13
2,CC(C)Cc1cccc(NC(=O)Nc2ccc(CCNc3ncnc4oc(-c5ccccc5)c(Cl)c34)cc2)c1,< 6.00
3,O=C(Nc1ccc(CCNc2ncnc3oc(-c4ccccc4)c(Cl)c23)cc1)Nc1cccc(CN2CCC(O)CC2)c1,7.08
4,O=C(Nc1ccc(CCNc2ncnc3oc(-c4ccccc4)c(Cl)c23)cc1)Nc1ccc(CN2CCCCC2)cc1,6.01
5,CCN(CC)Cc1ccc(NC(=O)Nc2ccc(CCNc3ncnc4oc(-c5ccccc5)c(Cl)c34)cc2)cc1,6.08
6,CCN(CC)Cc1ccccc1NC(=O)Nc1ccc(CCNc2ncnc3oc(-c4ccccc4)c(Cl)c23)cc1,6.28
7,O=C(Nc1ccc(CCNc2ncnc3oc(-c4ccccc4)c(Cl)c23)cc1)Nc1ccccc1CN1CCCCC1,6.92
8,CN(C)Cc1ccc(NC(=O)Nc2ccc(CCNc3ncnc4oc(-c5ccccc5)c(Cl)c34)cc2)cc1,6.34
9,CCc1cccc(NC(=O)Nc2ccc(CCNc3ncnc4oc(-c5ccccc5)c(Cl)c34)cc2)c1,7.06
10,Cc1cccc(NC(=O)Nc2ccc(CCNc3ncnc4oc(-c5ccccc5)c(Cl)c34)cc2)c1,7.13
11,CC(C)Cc1ccc(NC(=O)Nc2ccc(CCNc3ncnc4oc(-c5ccccc5)c(Cl)c34)cc2)cc1,< 6.00
12,CC(C)c1ccccc1NC(=O)Nc1ccc(CCNc2ncnc3oc(-c4ccccc4)c(Cl)c23)cc1,6.47
13,O=C(Nc1ccc(CCNc2ncnc3oc(-c4ccccc4)c(Cl)c23)cc1)Nc1cccc(CN2CCCCC2)c1,6.99
14,CC(C)c1cccc(NC(=O)Nc2ccc(CCNc3ncnc4oc(-c5ccccc5)c(Cl)c34)cc2)c1,6.18
15,O=C(Nc1ccc(CCNc2ncnc3oc(-c4ccccc4)c(Cl)c23)cc1)Nc1ccc(CN2CCC(O)CC2)cc1,6.45
16,CN(C)Cc1cccc(NC(=O)Nc2ccc(CCNc3ncnc4oc(-c5ccccc5)c(Cl)c34)cc2)c1,6.70
17,CCN(C)Cc1cccc(NC(=O)Nc2ccc(CCNc3ncnc4oc(-c5ccccc5)c(Cl)c34)cc2)c1,6.85
18,CC(C)c1ccc(NC(=O)Nc2ccc(CCNc3ncnc4oc(-c5ccccc5)c(Cl)c34)cc2)cc1,< 6.00
19,CCc1ccccc1NC(=O)Nc1ccc(CCNc2ncnc3oc(-c4ccccc4)c(Cl)c23)cc1,7.18
20,O=C(Nc1ccc(CCNc2ncnc3oc(-c4ccccc4)c(Cl)c23)cc1)Nc1ccccc1CN1CCC(O)CC1,7.10
21,Cc1ccccc1NC(=O)Nc1ccc(CCNc2ncnc3oc(-c4ccccc4)c(Cl)c23)cc1,7.22
22,O=C(Nc1ccccc1)Nc1ccc(CCNc2ncnc3oc(-c4ccccc4)c(Cl)c23)cc1,7.18
23,CCc1ccc(NC(=O)Nc2ccc(CCNc3ncnc4oc(-c5ccccc5)c(Cl)c34)cc2)cc1,6.35
24,CC(C)Cc1ccccc1NC(=O)Nc1ccc(CCNc2ncnc3oc(-c4ccccc4)c(Cl)c23)cc1,6.15
25,CCN(CC)Cc1cccc(NC(=O)Nc2ccc(CCNc3ncnc4oc(-c5ccccc5)c(Cl)c34)cc2)c1,6.92

# Biological target: T1, Aurora kinase B
# Test: Inhibition of Aurora-B autophosphorylation at Thr232 in human HCT116 cells after 1 hr by Western blot analysis
# Assay type: cell-based
# Procedure, shortened: (§2)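 HCT116 cells arrested in mitosis with 200 nM nocodazole for 24 h, then exposed to compound for 1 h over 9 concentrations. Lysed in Laemmli buffer, SDS-PAGE, PVDF immunoblot for phospho-Aurora-A Thr288 / Aurora-B Thr232 with HRP secondary and chemiluminescence. IC50 derived from blot profiles.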
row,SMILES,pIC50
1,CN(C)Cc1ccccc1NC(=O)Nc1ccc(CCNc2ncnc3oc(-c4ccccc4)c(Cl)c23)cc1,7.63
2,CN(C)Cc1cccc(NC(=O)Nc2ccc(CCNc3ncnc4oc(-c5ccccc5)c(Cl)c34)cc2)c1,< 5.00
3,CCN(C)Cc1cccc(NC(=O)Nc2ccc(CCNc3ncnc4oc(-c5ccccc5)c(Cl)c34)cc2)c1,< 5.00
4,O=C(Nc1ccc(CCNc2ncnc3oc(-c4ccccc4)c(Cl)c23)cc1)Nc1ccccc1CN1CCC(O)CC1,6.88
5,O=C(Nc1ccccc1)Nc1ccc(CCNc2ncnc3oc(-c4ccccc4)c(Cl)c23)cc1,6.72

# System: Detroit 551
# Test: Cytotoxicity against human Detroit 551 cells
# Assay type: cell-based
row,SMILES,pIC50
1,CN(C)Cc1ccccc1NC(=O)Nc1ccc(CCNc2ncnc3oc(-c4ccccc4)c(Cl)c23)cc1,5.51
2,CN(C)Cc1cccc(NC(=O)Nc2ccc(CCNc3ncnc4oc(-c5ccccc5)c(Cl)c34)cc2)c1,5.30
3,CCN(C)Cc1cccc(NC(=O)Nc2ccc(CCNc3ncnc4oc(-c5ccccc5)c(Cl)c34)cc2)c1,5.01
4,O=C(Nc1ccc(CCNc2ncnc3oc(-c4ccccc4)c(Cl)c23)cc1)Nc1ccccc1CN1CCC(O)CC1,5.46
5,O=C(Nc1ccccc1)Nc1ccc(CCNc2ncnc3oc(-c4ccccc4)c(Cl)c23)cc1,5.14

# System: HeLa
# Test: Increase in mitotic index in human HeLa cells after 10 to 12 hrs post thymidine block by pHH3Ser10/Hoechst33342 staining-based immunofluorescence analysis
# Assay type: functional, cell-based
# Procedure, shortened: as §1
row,SMILES,Activity
1,CN(C)Cc1cccc(NC(=O)Nc2ccc(CCNc3ncnc4oc(-c5ccccc5)c(Cl)c34)cc2)c1,Active
2,O=C(Nc1ccccc1)Nc1ccc(CCNc2ncnc3oc(-c4ccccc4)c(Cl)c23)cc1,Active

# Biological target: T2, Aurora kinase A (Homo sapiens, UniProt O14965)
# T2 sequence (O14965 whole entry): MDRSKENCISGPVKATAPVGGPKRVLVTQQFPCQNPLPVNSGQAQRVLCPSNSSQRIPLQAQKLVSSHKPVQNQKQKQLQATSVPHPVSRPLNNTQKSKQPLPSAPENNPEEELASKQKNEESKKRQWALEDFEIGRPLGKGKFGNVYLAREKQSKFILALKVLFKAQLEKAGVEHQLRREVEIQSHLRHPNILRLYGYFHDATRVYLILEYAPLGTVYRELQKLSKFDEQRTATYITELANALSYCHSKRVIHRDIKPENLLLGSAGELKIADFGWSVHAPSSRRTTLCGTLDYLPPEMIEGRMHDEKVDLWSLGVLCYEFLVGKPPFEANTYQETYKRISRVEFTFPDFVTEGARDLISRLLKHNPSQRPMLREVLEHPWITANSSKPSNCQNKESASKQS
# Test: Inhibition of GST-tagged human recombinant Aurora A kinase domain (123 to 401 residues) expressed in Sf9 cells after 120 mins by kinase-glo luminescence assay
row,SMILES,pIC50
1,Cc1ccc(NC(=O)Nc2ccc(CCNc3ncnc4oc(-c5ccccc5)c(Cl)c34)cc2)cc1,7.26
2,CC(C)Cc1cccc(NC(=O)Nc2ccc(CCNc3ncnc4oc(-c5ccccc5)c(Cl)c34)cc2)c1,6.61
3,O=C(Nc1ccc(CCNc2ncnc3oc(-c4ccccc4)c(Cl)c23)cc1)Nc1cccc(CN2CCC(O)CC2)c1,7.17
4,O=C(Nc1ccc(CCNc2ncnc3oc(-c4ccccc4)c(Cl)c23)cc1)Nc1ccc(CN2CCCCC2)cc1,6.35
5,CCN(CC)Cc1ccc(NC(=O)Nc2ccc(CCNc3ncnc4oc(-c5ccccc5)c(Cl)c34)cc2)cc1,6.63
6,CCN(CC)Cc1ccccc1NC(=O)Nc1ccc(CCNc2ncnc3oc(-c4ccccc4)c(Cl)c23)cc1,6.34
7,O=C(Nc1ccc(CCNc2ncnc3oc(-c4ccccc4)c(Cl)c23)cc1)Nc1ccccc1CN1CCCCC1,6.70
8,CN(C)Cc1ccc(NC(=O)Nc2ccc(CCNc3ncnc4oc(-c5ccccc5)c(Cl)c34)cc2)cc1,7.01
9,CCc1cccc(NC(=O)Nc2ccc(CCNc3ncnc4oc(-c5ccccc5)c(Cl)c34)cc2)c1,7.18
10,Cc1cccc(NC(=O)Nc2ccc(CCNc3ncnc4oc(-c5ccccc5)c(Cl)c34)cc2)c1,7.28
11,CC(C)Cc1ccc(NC(=O)Nc2ccc(CCNc3ncnc4oc(-c5ccccc5)c(Cl)c34)cc2)cc1,< 6.00
12,CC(C)c1ccccc1NC(=O)Nc1ccc(CCNc2ncnc3oc(-c4ccccc4)c(Cl)c23)cc1,6.28
13,O=C(Nc1ccc(CCNc2ncnc3oc(-c4ccccc4)c(Cl)c23)cc1)Nc1cccc(CN2CCCCC2)c1,7.04
14,CC(C)c1cccc(NC(=O)Nc2ccc(CCNc3ncnc4oc(-c5ccccc5)c(Cl)c34)cc2)c1,6.63
15,O=C(Nc1ccc(CCNc2ncnc3oc(-c4ccccc4)c(Cl)c23)cc1)Nc1ccc(CN2CCC(O)CC2)cc1,6.82
16,CN(C)Cc1cccc(NC(=O)Nc2ccc(CCNc3ncnc4oc(-c5ccccc5)c(Cl)c34)cc2)c1,7.70
17,CCN(C)Cc1cccc(NC(=O)Nc2ccc(CCNc3ncnc4oc(-c5ccccc5)c(Cl)c34)cc2)c1,8.05
18,CC(C)c1ccc(NC(=O)Nc2ccc(CCNc3ncnc4oc(-c5ccccc5)c(Cl)c34)cc2)cc1,< 6.00
19,CCc1ccccc1NC(=O)Nc1ccc(CCNc2ncnc3oc(-c4ccccc4)c(Cl)c23)cc1,6.75
20,O=C(Nc1ccc(CCNc2ncnc3oc(-c4ccccc4)c(Cl)c23)cc1)Nc1ccccc1CN1CCC(O)CC1,6.64
21,Cc1ccccc1NC(=O)Nc1ccc(CCNc2ncnc3oc(-c4ccccc4)c(Cl)c23)cc1,7.08
22,O=C(Nc1ccccc1)Nc1ccc(CCNc2ncnc3oc(-c4ccccc4)c(Cl)c23)cc1,7.28
23,CCc1ccc(NC(=O)Nc2ccc(CCNc3ncnc4oc(-c5ccccc5)c(Cl)c34)cc2)cc1,6.86
24,CC(C)Cc1ccccc1NC(=O)Nc1ccc(CCNc2ncnc3oc(-c4ccccc4)c(Cl)c23)cc1,< 6.00
25,CCN(CC)Cc1cccc(NC(=O)Nc2ccc(CCNc3ncnc4oc(-c5ccccc5)c(Cl)c34)cc2)c1,7.67

# System: HCT-116
# Test: Cytotoxicity against human HCT116 cells
# Assay type: functional, cell-based
row,SMILES,pIC50
1,CN(C)Cc1ccccc1NC(=O)Nc1ccc(CCNc2ncnc3oc(-c4ccccc4)c(Cl)c23)cc1,7.15
2,CN(C)Cc1cccc(NC(=O)Nc2ccc(CCNc3ncnc4oc(-c5ccccc5)c(Cl)c34)cc2)c1,6.24
3,CCN(C)Cc1cccc(NC(=O)Nc2ccc(CCNc3ncnc4oc(-c5ccccc5)c(Cl)c34)cc2)c1,6.47
4,O=C(Nc1ccc(CCNc2ncnc3oc(-c4ccccc4)c(Cl)c23)cc1)Nc1ccccc1CN1CCC(O)CC1,6.51
5,O=C(Nc1ccccc1)Nc1ccc(CCNc2ncnc3oc(-c4ccccc4)c(Cl)c23)cc1,6.82

# Biological target: T2, Aurora kinase A
# Test: Inhibition of Aurora-A autophosphorylation at Thr288 in human HCT116 cells after 1 hr by Western blot analysis
# Assay type: cell-based
# Procedure, shortened: as §2
row,SMILES,pIC50
1,CN(C)Cc1ccccc1NC(=O)Nc1ccc(CCNc2ncnc3oc(-c4ccccc4)c(Cl)c23)cc1,7.13
2,CN(C)Cc1cccc(NC(=O)Nc2ccc(CCNc3ncnc4oc(-c5ccccc5)c(Cl)c34)cc2)c1,7.22
3,CCN(C)Cc1cccc(NC(=O)Nc2ccc(CCNc3ncnc4oc(-c5ccccc5)c(Cl)c34)cc2)c1,6.88
4,O=C(Nc1ccc(CCNc2ncnc3oc(-c4ccccc4)c(Cl)c23)cc1)Nc1ccccc1CN1CCC(O)CC1,5.82
5,O=C(Nc1ccccc1)Nc1ccc(CCNc2ncnc3oc(-c4ccccc4)c(Cl)c23)cc1,6.41
